# Results gathered from unrelated publications.
# Each line is one published result; the experiments were not run side by side.
# CSNK1A1L: Casein kinase I isoform alpha-like (CSNK1A1L, Homo sapiens, UniProt Q8N752)
# CHRM1: Muscarinic acetylcholine receptor M1 (CHRM1, Homo sapiens, UniProt P11229)
# CDK3: Cyclin-dependent kinase 3 (CDK3, Homo sapiens, UniProt Q00526)
Structure (SMILES),target,test,test system,setting,quantity,result
COc1ccc2oc(-c3ccc4nc(N)oc4c3)c/c(=N\c3ccccc3NC(=O)CCN)c2c1,"Tyrosine-protein kinase ABL1 (Abl1, Mus musculus, UniProt P00520)",binding,,1 µM,remaining binding,91%
C1=C/COCc2cc(ccc2OCCN2CCCC2)Nc2nccc(n2)-c2cccc(c2)COC/1,CSNK1A1L,binding,,0.1 µM,remaining binding,99%
Cc1cc(O)c(-c2ccc([C@@H](C)CN(C)C)cc2)c2c1[nH]c(=O)c1sccc12,"Serine/threonine-protein kinase Sgk1 (SGK1, Homo sapiens, UniProt O00141)","enzyme activity, inhibitor",,0.1 µM,inhibition,-3.37%
NC/C(=C\F)COc1cccc(Cn2c(=S)[nH]c(=O)c3[nH]cnc32)c1,CHRM1,"ligand displacement, radioligand",,10 µM,inhibition,< 50%
CCN1/C(=C/C(C)=O)Sc2ccc(F)cc21,"Prostaglandin E2 receptor EP2 subtype (PTGER2, Homo sapiens, UniProt P43116)","ligand displacement, radioligand",,10 µM,inhibition,4.3%
Cc1cc(S(=O)(=O)N[C@H]2CC[C@H](CN3CCN(c4ccc(C5CCC(=O)NC5=O)cc4F)CC3)CC2)ccc1Nc1ncc(C(F)(F)F)c(N2CCC[C@](C)(O)C2)n1 (some centres unmarked),CDK3,"binding, competition with immobilised ligand",,1 µM,remaining binding,63%
C#Cc1cc(-c2cc(Nc3nc(N[C@@H](C)c4ccc(F)cn4)ncc3Cl)n[nH]2)ccc1C=O,"Tyrosine-protein kinase JAK1 (JAK1, Homo sapiens, UniProt P23458)","enzyme activity, inhibitor",,0.2 µM,inhibition,89.1%
CCCCC(=O)Nc1ccc(-c2ccc3ncn(CCC)c(=O)c3c2)cn1,CSNK1A1L,"binding, competition with immobilised ligand",,0.5 µM,remaining binding,99%
CNS(=O)(=O)c1ccc(Nc2ncc(C(F)(F)F)c(N3CCC[C@](C)(O)C3)n2)c(C)c1,CDK3,"binding, competition with immobilised ligand",,1 µM,remaining binding,49%
CNC(=O)COc1cc2cc(Nc3nc(N4CCC(C(=O)N(C)C)CC4)ncc3Cl)cc(OC)c2n(C)c1=O,"B-cell lymphoma 6 protein (BCL6, Homo sapiens, UniProt P41182)","target engagement in cells, BRET",HEK-293T,1 µM,inhibition,> 90%
Cc1cc(F)cc2c(CCC(=O)N[C@@H]3C(=O)NC[C@H]3O)c(-c3ccc(F)cc3)[nH]c12,CHRM1,cell-free assay,,10 µM,inhibition,14%
